Series [1] deals with P388. Nature of the series: Antineoplastic activity against P388 leukemia in CD2F1 male mice and the percent increase in life span was measured on day 30. It is filed as functional, Mus musculus. Put shortly:
(§1)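 P388 leukemia: CD2F1 male mice (18-20 g, six per group) received 10^6 cells ip on day 0. Drug injected ip daily on days 1-9. Survival followed 30 days, with some groups to 60 days. Activity read as treated/control mean survival time (T/C), with %ILS calculated as [(T - C)/C] × 100. NCI protocol.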

The subject of series [2] is P388. As to the kind of experiment: Antineoplastic activities against P388 leukemia in CD2F1 male mice. It is filed as functional, Mus musculus. Set-up: unit not given here. Put shortly:
as §1

A short description of series [3]: Therapeutic ratio as optimum dose/dose ILS40. As to conditions: read-out: Therapeutic ratio. The procedure, abridged:
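Therapeutic ratio derived from the P388/L1210 survival data (CD2F1 male mice, ip daily dosing days 1-9). Optimum dose is the daily dose giving maximum increase in life span. ILS40 dose is the daily dose giving a 40% increase in life span over controls.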

Series [4] deals with P388. Nature of the series: Compound was tested for its antineoplastic activity against P388 leukemia in CD2F1 male mice and the average percentage weight change on day 5 was measured. It is filed as functional. The procedure, abridged:
(§2)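 Toxicity readout in the P388 model: CD2F1 male mice given 10^6 cells ip on day 0, then daily ip dosing for 9 days from day 1. Average percentage body-weight change on day 5 was taken as the measure of drug toxicity.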

Series [5] concerns P388. As to the kind of experiment: Number of cures from P388 leukemia in CD2F1 male mice as tumor-free survivors after day 60. It is filed as functional. The conditions noted are these: for Cures (survivors/total): Mus musculus. Put shortly:
(§3)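 Cures in P388-bearing CD2F1 male mice: 10^6 tumor cells ip on day 0, then ip treatment daily on days 1-9 in groups of six. Animals were observed up to 60 days, and tumor-free survivors were counted as cures.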

The subject of series [6] is L1210. As to conditions: Mus musculus.
Series [7] relates to L1210. The conditions noted are these: Mus musculus, at 100 mg/kg/day.
The subject of series [8] is L1210. The conditions noted are these: Mus musculus. The source holds these as a separate data set.
For series [9], the system named is L1210. The conditions noted are these: Mus musculus, at 100 mg/kg/day. This is another data set of the same source.
Series [10] relates to P388. As to the kind of experiment: Antineoplastic activity against P388 leukemia in CD2F1 male mice and the average percentage weight change on day 5 was measured. In kind it is functional, Mus musculus. The procedure, abridged: as §2
Series [11] relates to L1210. It is filed as functional, Mus musculus.
In series [12] the test system is L1210. Nature of the series: Compound was tested for anticancer activity against L1210 leukemia in CD2F1 male mice at dose of 25 mg/kg per day; 8.6/7. It is filed as functional, Mus musculus.
Series [13] has as its system L1210. Nature of the series: Compound was tested for anticancer activity against L1210 leukemia in CD2F1 male mice at dose of 50 mg/kg per day; 12.6/7. It is filed as functional, Mus musculus.
In series [14] the test system is L1210. It is filed as functional, Mus musculus. This is another data set of the same source.
Series [15] has as its system L1210. As to the kind of experiment: Compound was tested for anticancer activities against L1210 leukemia in CD2F1 male mice at dose of 25 mg/kg per day; 0/6. In kind it is functional, Mus musculus.
Series [16] concerns L1210. As to the kind of experiment: Compound was tested for anticancer activities against L1210 leukemia in CD2F1 male mice at dose of 50 mg/kg per day; 0/6. In kind it is functional, Mus musculus.
Series [17] deals with L1210. Nature of the series: animal or person. In kind it is functional. As to conditions: Mus musculus.
Series [18] deals with L1210. As to the kind of experiment: Compound was tested for anticancer activities against L1210 leukemia in CD2F1 male mice at dose of 25 mg/kg per day. In kind it is functional. The conditions noted are these: Mus musculus.
In series [19] the test system is L1210. Nature of the series: Anticancer activities against L1210 leukemia in CD2F1 male mice at dose of 50 mg/kg per day. It is filed as functional. As to conditions: Mus musculus.
Series [20] has as its system L1210. It is filed as functional, Mus musculus. The conditions noted are these: at 100 mg/kg/day.
The test system of series [21] is L1210. As to the kind of experiment: Compound was tested for anticancer activity against L1210 leukemia in CD2F1 male mice at dose of 25 mg/kg per day. In kind it is functional, Mus musculus.
Series [22] relates to L1210. As to the kind of experiment: Compound was tested for anticancer activity against L1210 leukemia in CD2F1 male mice at dose of 50 mg/kg per day. It is filed as functional, Mus musculus.
The subject of series [23] is P388. Nature of the series: Compound was tested for its antineoplastic activity against P388 leukemia in CD2F1 male mice and the percent increase in life span was measured on day 30. It is filed as functional, Mus musculus. The procedure, abridged: as §1
The test system of series [24] is P388. As to the kind of experiment: Compound was tested for its antineoplastic activity against P388 leukemia in CD2F1 male mice. It is filed as functional, Mus musculus. Put shortly:
as §1

Series [25] deals with P388. As to the kind of experiment: Compound was tested for number of cures from P388 leukemia in CD2F1 male mice as tumor-free survivors after day 60; 6/6. It is filed as functional, Mus musculus. Put shortly:
as §3

Series [26] relates to P388. As to the kind of experiment: Compound was tested for its antineoplastic activities against P388 leukemia in CD2F1 male mice. In kind it is functional, Mus musculus. Put shortly: as §1
The test system of series [27] is L1210. As to the kind of experiment: Compound was tested for anticancer activities against L1210 leukemia in CD2F1 male mice at dose of 50 mg/kg per day. It is filed as functional, Mus musculus.
Series [28] has as its system L1210. Nature of the series: Compound was tested for anticancer activities against L1210 leukemia in CD2F1 male mice at dose of 50 mg/kg per day; 12.0/7. It is filed as functional, Mus musculus.
In series [29] the test system is P388. Nature of the series: Compound was tested for number of cures from P388 leukemia in CD2F1 male mice as tumor-free survivors after day 60; 3/6. In kind it is functional, Mus musculus. The procedure, abridged: as §3
In series [30] the test system is L1210. As to the kind of experiment: Compound was tested for anticancer activities against L1210 leukemia in CD2F1 male mice at dose of 6.5 mg/kg per day; 0/6. It is filed as functional, Mus musculus.
Series [31] deals with L1210. Nature of the series: (§4) Compound was tested for anticancer activities against L1210 leukemia in CD2F1 male mice at dose of 6.5 mg/kg per day. In kind it is functional, Mus musculus.
In series [32] the test system is L1210. Described as §4. It is filed as functional. The conditions noted are these: Mus musculus.
Series [33] concerns L1210. The conditions noted are these: Mus musculus. This is another data set of the same source.

The compound `CC1(C)CC(OP(=S)(N2CC2)N2CC2)CC(C)(C)N1[O]` gave an ILS with P388 [1] of 103%. The compound also gave an Optimal dose with P388 [2] of 12. Also, the selectivity ratio in [3] was found to be 5.15.
As to `CC1(C)CC(NC(=O)NP(=O)(N2CC2(C)C)N2CC2(C)C)CC(C)(C)N1[O]` (stereo not given), the results for the ILS in the series on P388 [1] (Mus musculus) and with L1210 [7] were 62% and 64%, respectively. Moreover, the Weight change on day 5 in the series on P388 [4] (Mus musculus) worked out at 7.3%. Besides, the Cures (survivors/total) in the series on P388 [5] came to 0. Besides, in the series on P388 [2] (Mus musculus), the Optimal dose was 90. In the series with L1210 [6], the Survivors at day 30 is 0. The T/C survival days in the series on L1210 [8] is 11.5. Also, the T/C with L1210 [9] came to 164%.
The compound `O=c1[nH]cc(F)c(=O)[nH]1` [FLUOROURACIL] had an ILS in the series on P388 [1] of 79%. Further, the Cures in the series with P388 [5] was 0 survivors/total. The same compound yielded an Optimal dose in the series with P388 [2] of 200. In the series with P388 [10], the “Weight change on day 5” value is recorded as -4%.
`CC1(C)CC(NC(=O)NP(=O)(N2CC2)N2CC2)CC(C)(C)N1[O]`: the T/C survival days in the series on L1210 [11] was found to be 14; in the series with L1210 [12], 8.6; in the series with L1210 [13], 12.6. The “Survivors at day 30” value in the series with L1210 [14], in the series with L1210 [15] and in the series with L1210 [16] was 0 in each case. In the series on L1210 [17], this compound had an ILS at 100 mg/kg/day of 115%. For the same compound, the ILS at 25 mg/kg/day in the series with L1210 [18] was determined as 23%. The same compound returned an increase in lifespan (ILS) at 50 mg/kg/day with L1210 [19] of 81%. For the same compound, the figures for the T/C with L1210 [20], in the series on L1210 [21] and in the series with L1210 [22] were 215%, 123% and 181%, respectively. The same compound showed an increase in life span (ILS) with P388 [1] of 170%. In the series on P388 [23], the ILS max is listed as 439%. Also, the ILS40 in the series on P388 [24] came out at 3.4 mg/kg/day. In the series with P388 [24], the Optimal dose worked out at 90. Besides, in the series on P388 [4], the “Weight change on day 5” value is recorded as -2.4%. The Cures in the series on P388 [25] was determined as 6 survivors/total. Besides, in series [3], the selectivity ratio came out at 26.5.
`O=P(N1CC1)(N1CC1)N1CC1` [TEPA]: the increase in lifespan (ILS) in the series with P388 [1] worked out at 135%. The ILS40 with P388 [26] came to 2.75 mg/kg/day. The compound further yielded a Cures in the series with P388 [5] of 0 survivors/total. Besides, in the series with P388 [2], the Optimal dose came out at 6. Further, the “Weight change on day 5” value in the series on P388 [10] is given as -4%. Further, the selectivity ratio in [3] was 2.2.
In the case of `CC1(C)CC(NC(=O)NP(=O)(N2CC2)N2CC2)C(C)(C)N1[O]` (stereo not given), the “Survivors at day 30” value with L1210 [16] came to 0. The compound also displayed a T/C in the series on L1210 [27] of 172%. In the series with L1210 [19], this compound showed an ILS at 50 mg/kg/day of 72%. For the same compound, in the series with L1210 [28], the T/C survival days was 12. Moreover, the ILS in the series on P388 [1] amounted to 178%. Moreover, the ILS max with P388 [23] amounted to 387%. In the series on P388 [26], the ILS40 was determined as 4 mg/kg/day. The compound also showed a Cures in the series with P388 [29] of 3 survivors/total. The same compound showed an Optimal dose with P388 [2] of 90. The selectivity ratio in series [3] amounted to 22.5.
Turning to `S=P(N1CC1)(N1CC1)N1CC1` [THIOTEPA], the “Survivors at day 30” value in the series on L1210 [30] was 0. In the series on L1210 [31], the T/C is recorded as 155%. Also, the ILS at 6.5 mg/kg/day in the series with L1210 [32] came out at 55%. Also, the increase in life span (ILS) in the series on P388 [1] is recorded as 141%. Moreover, the ILS40 in the series with P388 [26] came out at 2.18 mg/kg/day. Also, the Cures in the series on P388 [5] is on record as 0 survivors/total. The compound further had an Optimal dose with P388 [2] of 6. Further, in the series with P388 [10], the “Weight change on day 5” value is -2.1%. In addition, the selectivity ratio in [3] was found to be 2.75.
In the case of `CC1(C)CC(NP(=S)(N2CC2)N2CC2)CC(C)(C)N1[O]`, the increase in life span (ILS) in the series with P388 [1] came out at 96%. Moreover, the Optimal dose in the series on P388 [2] was 25. Besides, the selectivity ratio in [3] came out at 2.73.
Take `CC1(C)CC(NC(=O)NP(=O)(N2CC2(C)C)N2CC2(C)C)C(C)(C)N1[O]` (stereo not given): the results for the ILS in the series on P388 [1] (Mus musculus) and in the series on L1210 [7] were 56% and 48%, respectively. Moreover, in the series on P388 [5], the Cures (survivors/total) amounted to 0. In the series with P388 [2] (Mus musculus), this compound displayed an Optimal dose of 90. For the same compound, the Weight change on day 5 in the series with P388 [10] (Mus musculus) was 6.2%. For the same compound, the Survivors at day 30 with L1210 [6] was found to be 0. In the series on L1210 [33], the T/C survival days amounted to 10.4. Also, in the series on L1210 [9], the T/C came out at 148%.

One may read the ILS as the gain in survival time of treated over control animals, in per cent. One may read the T/C as the ratio of treated to control.

For the origin of these results see ChEMBL document CHEMBL1123268 (J Med Chem, 1986).
